Pf_Dd2_inh: inhibitors of Plasmodium falciparum Dd2 growth; AID 1159554; P. falciparum Dd2 growth, SYBR Green, 72 h; stronger effect = lower value; activity change, % at 10 µM; 94,000 compounds, 2.3% hits; in the data active = activity change below about -80%; inconclusive = no clear call, values can overlap the other calls
Tcruzi_prolif: blocks T. cruzi growth in NIH3T3 culture | T. cruzi beta-gal in NIH3T3, GalScreen luminescence, 90 h | inhibition, % at 8.34 µM | 77,000 compounds, 5.9% hits | AID 624255;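 active = mean inhibition above about 93%, with at least 55% of replicates each passing it, limit read from the data, passing the limit was not always enough; inconclusive = only one of those two conditions holds; inactive = neither condition holds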
IDH1_R132H_inh: blocks human IDH1 R132H reductase activity. 70,000 compounds, 0.18% hits. O75874. diaphorase/resazurin fluorescence, 60 min. inhibition, % at 10 µM; in the data active = inhibition above about 34%; inconclusive = no clear call, values can overlap the other calls; inactive = below about 11%;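 note: 0% = DMSO and 100% = no enzyme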
KDM4C_inh: inhibitors of human demethylase GASC-1 KDM4C; GST-KDM4C 2-372, H3K9me3 peptide, LANCE TR-FRET; inhibition, % at 12.5 µM; 96,000 compounds, 0.15% hits;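 active = mean replicate inhibition above about 25%, with at least 55% of replicates also reaching it, limit read from the data, passing the limit was not always enough; inconclusive = only one of those two conditions met; inactive = neither condition met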
Target sequence (Q9H3R0 2-372 limits assumed): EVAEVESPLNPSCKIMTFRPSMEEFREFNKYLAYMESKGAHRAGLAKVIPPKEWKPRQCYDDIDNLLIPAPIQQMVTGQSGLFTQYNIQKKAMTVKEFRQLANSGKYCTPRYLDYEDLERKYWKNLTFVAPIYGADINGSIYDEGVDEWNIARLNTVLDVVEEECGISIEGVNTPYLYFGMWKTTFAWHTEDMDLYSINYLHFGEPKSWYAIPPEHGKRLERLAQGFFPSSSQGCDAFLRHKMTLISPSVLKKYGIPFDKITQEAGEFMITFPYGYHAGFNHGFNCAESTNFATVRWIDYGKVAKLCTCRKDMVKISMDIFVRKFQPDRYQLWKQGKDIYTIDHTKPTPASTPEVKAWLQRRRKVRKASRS
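material = GST-tagged GASC-1 (JMJD2C) catalytic fragment, aa 2-372 | amount = enzyme final amount 10 nM | medium = HEPES buffer, pH 7.5, plus ascorbate | also added = H3K9me3 peptide substrate, Fe(II), 2-oxoglutarate | dosing = single dose | times = 30 min demethylation and 1 h detection at room temperature | detection = LANCE TR-FRET | read-out basis = Fall in 671/618 emission ratio as inhibition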
* hit, by the source's call; ? = inconclusive; / = not tested or not shown. Compounds with a hit are over-represented: about 5.8% of the library has one in this group of screens.

SMILES Pf_Dd2_inh Tcruzi_prolif IDH1_R132H_inh KDM4C_inh
C[C@H](CO)N1C[C@H](C)[C@@H](CN(C)Cc2ccccn2)Oc2ncc(C#CCC3CCCC3)cc2C1=O -28 89 -1 /
CC(C)CC#Cc1ccc2c(c1)O[C@H](CN(C)C(=O)Cc1cccnc1)[C@@H](C)CN([C@@H](C)CO)S2(=O)=O -22 / 54* 3
C[C@@H]1CN([C@H](C)CO)C(=O)c2cc(C#Cc3ccccc3F)cnc2O[C@H]1CN(C)C(=O)c1ccc2c(c1)OCO2 -86* 79 -8 1
C[C@@H]1CCCCO[C@@H](CN(C)Cc2ccc(C(=O)Nc3ccccc3N)cc2)[C@@H](C)CN([C@H](C)CO)C(=O)c2cc(NS(=O)(=O)c3ccccc3)ccc2O1 -81* / 0 -1
C[C@H](CO)N1C[C@H](C)[C@@H](CN(C)Cc2ccncc2)OCCCC[C@H](C)Oc2ccc(NS(=O)(=O)c3cccs3)cc2C1=O 2 21 19 1
COCCNC(=O)[C@H]1[C@H](CO)[C@H]2Cn3c(ccc(C4=CCCCC4)c3=O)[C@@H]1N2Cc1cocn1 -1 -1 / 2
CC(C)CC#Cc1ccc2c(c1)O[C@H](CN(C)C(=O)C1CCC1)[C@H](C)CN([C@@H](C)CO)S2(=O)=O -44 95 / 0
Cc1ccc(S(=O)(=O)N(C)C[C@@H]2Oc3c(NC(=O)CCCCCC(=O)Nc4ccccc4N)cccc3C(=O)N([C@@H](C)CO)C[C@H]2C)cc1 -88* / 2 1
CCCC#Cc1ccc([C@H]2[C@@H](CO)N3CCCCN(S(=O)(=O)Cc4ccccc4)C[C@@H]23)cc1 -23 82 / 0
CCCN(C)C[C@H]1OCCCC[C@@H](C)Oc2ccc(NC(=O)Nc3ccc(C(F)(F)F)cc3)cc2C(=O)N([C@H](C)CO)C[C@H]1C -83* 17 0 0
C[C@H]1CN([C@@H](C)CO)C(=O)c2c(c3ccccc3n2C)-c2ccccc2CO[C@@H]1CN(C)C(=O)Nc1cccc(C(F)(F)F)c1 -94* / / -4
O=C(/C=C/c1ccc(OCc2ccccc2)cc1)NO / / 0 /
Cc1ccc(S(=O)(=O)N(C)C[C@H]2Oc3ccc(NC(=O)Cc4cn(C)c5ccccc45)cc3C(=O)N([C@H](C)CO)C[C@@H]2C)cc1 -83* 26 / -3
C[C@@H]1CN([C@@H](C)CO)C(=O)c2c(c3ccccc3n2C)-c2ccccc2CO[C@H]1CN(C)Cc1cccc(C(=O)Nc2ccccc2N)c1 -89* / / 3
O=C(C1CCCC1)N1CC2(C1)[C@@H](c1ccccc1)[C@H](CO)N2Cc1ccc(Cl)cc1 -85* / / 1
CO[C@@H]1CN(C)C(=O)c2ccc(NC(=O)c3nc4ccccc4s3)cc2OC[C@H](C)N(Cc2cccnc2)C[C@@H]1C -83* 91 / 2
COc1ccc2c3c(n(C)c2c1)[C@H](CO)NCC31CCN(CC2CCCC2)CC1 -86* / / 2
C[C@@H]1CN([C@@H](C)CO)C(=O)c2cc(C#Cc3ccccc3)cnc2O[C@H]1CN(C)S(=O)(=O)c1ccccc1F -66 90 0 /
Cc1ccc(S(=O)(=O)Nc2ccc3c(c2)C(=O)N([C@@H](C)CO)C[C@H](C)[C@H](CN(C)Cc2ccc(C(=O)Nc4ccccc4N)cc2)O3)cc1 -72 81 0 -2
O=C(C[C@@H]1CC[C@@H]2[C@H](COC[C@H](O)CN2CCC(F)(F)F)O1)N1CCC(Cc2ccccc2)CC1 -25 21 / 0
C[C@H](CO)N1C[C@H](C)[C@H](CN(C)C(=O)Oc2ccccc2)OCc2ccccc2-c2ccccc2C1=O 18 19 0 3
CC(C)c1cn(CC[C@@H]2CC[C@H](N)[C@@H](CO)O2)nn1 21 -16 1 38*
C/C=C/c1ccc([C@@H]2[C@H](C#N)N(C(=O)Cc3ccccn3)[C@H]2CO)cc1 -32 91 / -1
COc1cccc(S(=O)(=O)N(C)C[C@@H]2OCc3ccccc3-c3c(n(C)c4ccccc34)C(=O)N([C@H](C)CO)C[C@@H]2C)c1 -89* 74 / -4
